Test results taken from ChEMBL document CHEMBL1125002, “Antiarthritic and suppressor cell inducing activity of azaspiranes: structure-function relationships of a novel class of immunomodulatory agents” (J Med Chem, 1990).
Activity calls are given as the source filed them. No cut-off for these calls is given here.

Columns and labels:
[1] = system: Rattus norvegicus; test: Adjuvant arthritic rat activity determined with respect to spirogermanium at a dose of 30 mg/kg; type: functional
Outline: (§1)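 Lewis rats given adjuvant on day 0. Drug homogenized in aqueous 0.5% gum tragacanth, given orally at 10 mL/kg daily on days 0–10. Volume of the noninjected (secondary) hind paw measured on day 16 by mercury displacement. Activity is relative to non-drug controls and scaled to spirogermanium at 30 mg/kg, which is set at 1.00. Significance by Student's t test.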

[2] = system: Rattus norvegicus; test: Total starting number of animals upon administration at a dose of 30 mg/kg; 8/8; type: functional
[3] = system: Rattus norvegicus; test: Total starting number of animals upon administration at a dose of 30 mg/kg; 7/8; type: functional
[4] = system: Rattus norvegicus; test: (§2) Adjuvant arthritic rat activity with respect to spirogermanium at a dose of 60 mg/kg; type: functional
[5] = system: Rattus norvegicus; test: Adjuvant arthritic rat activity with respect to spirogermanium at a dose of 15 mg/kg; type: functional; outline: as §1
[6] = system: Rattus norvegicus; test: Total starting number of animals upon administration at a dose of 15 mg/kg; 8/8; type: functional
[7] = system: Rattus norvegicus; test: Total starting number of animals upon administration at a dose of 60 mg/kg; 0/6; type: functional
[8] = system: Rattus norvegicus; test: Total starting number of animals upon administration at a dose of 15 mg/kg; 1/8; type: functional
[9] = system: Rattus norvegicus; test: Total starting number of animals upon administration at a dose of 30 mg/kg; 0/7; type: functional
[10] = system: Rattus norvegicus; test: as §2; type: functional; outline: as §1; remark: listed apart in the source
[11] = system: Rattus norvegicus; test: Total starting number of animals upon administration at a dose of 60 mg/kg; 5/8; type: functional
[12] = system: Rattus norvegicus; test: Adjuvant arthritic rat activity with respect to spirogermanium at a dose of 30 mg/kg; type: functional; outline: as §1
[13] = system: Rattus norvegicus; test: Total starting number of animals upon administration at a dose of 30 mg/kg; 6/6; type: functional
[14] = system: Rattus norvegicus; test: Total starting number of animals upon administration at a dose of 30 mg/kg; 5/6; type: functional
[15] = system: Rattus norvegicus; test: Adjuvant arthritic rat activity with respect to spirogermanium at a dose of 10 mg/kg; type: functional
[16] = system: Rattus norvegicus; test: Total starting number of animals upon administration at a dose of 30 mg/kg; 7/7; type: functional
[17] = system: Rattus norvegicus; test: Total starting number of animals upon administration at a dose of 10 mg/kg; 7/7; type: functional
[18] = system: Rattus norvegicus; test: Total starting number of animals upon administration at a dose of 90 mg/kg; 0/7; type: functional
[19] = system: Rattus norvegicus; test: Adjuvant arthritic rat activity with respect to spirogermanium at a dose of 7.5 mg/kg; type: functional; outline: as §1
[20] = system: Rattus norvegicus; test: Total starting number of animals upon administration at a dose of 7.5 mg/kg; 8/8; type: functional
[21] = system: Rattus norvegicus; test: Total starting number of animals upon administration at a dose of 30 mg/kg; 0/8; type: functional
[22] = system: Rattus norvegicus; test: Total starting number of animals upon administration at a dose of 30 mg/kg; 3/8; type: functional
[23] = system: Rattus norvegicus; test: Total starting number of animals upon administration at a dose of 60 mg/kg; 8/8; type: functional
[24] = system: Rattus norvegicus; test: Adjuvant arthritic rat activity with respect to spirogermanium at a dose of 30 mg/kg, active; type: functional, organism-based; set-up: dose 30 mg/kg
[25] = system: Rattus norvegicus; test: Adjuvant arthritic rat activity with respect to spirogermanium at a dose of 15 mg/kg, inactive; type: functional, organism-based; set-up: dose 15 mg/kg
[26] = system: Rattus norvegicus; test: Total starting number of animals upon administration at a dose of 15 mg/kg; 0/7; type: functional, organism-based; set-up: dose 15 mg/kg
[27] = system: Rattus norvegicus; test: Total starting number of animals upon administration at a dose of 60 mg/kg; 0/7; type: functional, organism-based; set-up: dose 60 mg/kg
[28] = system: Rattus norvegicus; test: Total starting number of animals upon administration at a dose of 15 mg/kg; 2/8; type: functional
[29] = system: Rattus norvegicus; test: Adjuvant arthritic rat activity with respect to spirogermanium at a dose of 25 mg/kg; type: functional
[30] = system: Rattus norvegicus; test: Total starting number of animals upon administration at a dose of 25 mg/kg; 7/7; type: functional

Compound | Activity [1] | Survival [2] | also measured
CCCC1(CCC)CCC2(CCN(CCCN(CC)CC)C2)CC1 [ATIPRIMOD] | 1.42 | 8 | 
CC(C)CC1(CC(C)C)CCC2(CCN(CCCN(C)C)C2)CC1 | 0.97 |  | Survival [3]: 7
CN(C)CCCN1CCC2(CC[Si](C)(C)CC2)C1 |  | 0 | Activity [4]: 0
CCCC1(CCC)CCC2(CCN(CCCCCN(C)C)C2)CC1 | 0.82 | 8 | 
CCCN(CCC)CCCN1CCC2(CCC(CCC)(CCC)CC2)C1 | 0.43 | 8 | 
CCCC1(CCC)CCC2(CCN(CCCN(C)C)C2)CC1 | 1.35 | 8 | Activity [5]: 0.18; Survival [6]: 8; Survival [7]: 0
CCCC1(CCC)CCC2(CCN(CCCN3CCOCC3)C2)CC1.Cl | 0 |  | Activity [5]: 0; Survival [8]: 1; Survival [9]: 0
CN(C)CCCN1CCC2(CCC3(CCCCCC3)CC2)C1 | 0.22 | 8 | Activity [10]: 1.7; Survival [11]: 5
CCCCCCCCCCC1CCC2(CC1)CCN(CCCN(C)C)C2 (stereo not given) |  | 8 | Activity [12]: 0.78
CC1CCC2(CC1)CCN(CCCN(C)C)CC2 | 0.25 | 8 | 
CC[Si]1(CC)CCC2(CCN(CCCN(C)C)C2)CC1 | 0.92 | 8 | Activity [5]: 0.27; Survival [6]: 8
CCCC1(CCC)CCC2(CC1)CC[N+](C)(CCC[N+](C)(C)C)C2 (stereo not given) | 0.05 | 8 | 
CCCC1(CCC)CCC2(CCN(CCCCCCCN(C)C)C2)CC1 |  | 8 | Activity [12]: 1.57
CC1CCCC2(CCN(CCCN(C)C)C2)C1.Cl (stereo not given) | 0 | 8 | 
CCCC1(CCC)CCC2(CCN(CCCNC)C2)CC1 | 1.55 |  | Survival [13]: 6
CCCC1(CCC)CCC2(CCN(CCCN)C2)CC1 | 0.91 |  | Survival [14]: 5
CN(C)CCCN1CCC2(CCCCCC2)C1.Cl | 0.2 | 8 | 
CCC1(CC)CCC2(CCN(CCCN(C)C)C2)CC1 | 0.57 |  | Activity [15]: 0.1; Survival [16]: 7; Survival [17]: 7; Survival [18]: 0
CN(C)CCCN1CCC2(CCCCC2)C1 | 0.27 | 8 | 
CN(C)CCCN1CCC2(CCCCC2)CC1 | 0.2 | 8 | 
CCCCCC1(CCCCC)CCC2(CCN(CCCN(C)C)CC2)CC1 |  |  | Activity [19]: 0.18; Activity [5]: 0.18; Survival [6]: 8; Survival [20]: 8; Survival [21]: 0

Compound | Activity [1] | Survival [2] | also measured
CCC1(CC)CCC2(CCN(CCCN(C)C)CC2)CC1 | 0.3 |  | Activity [15]: 0.03; Survival [16]: 7; Survival [17]: 7; Survival [18]: 0
CCCC1(CCC)CCC2(CCN(CCCN(C)C)CC2)CC1 | 1.02 |  | Survival [22]: 3
CCCCCC1(CCCCC)CCN(CCCN(C)C)C1.Cl | 0.19 | 8 | 
CCCC1(CCC)CCC2(CCN(CCN(C)C)C2)CC1 | 0 | 8 | 
CN(C)CCCN1CC2C3CCC(CC3)C2C1.Cl (stereo not given) | 0.35 | 8 | 
CN(C)CCCN1CCC2(CCC(C)(C)CC2)C1 | 0.12 | 8 | 
CCCC1(CCC)CCC2(CCN(CCCCCCN(C)C)C2)CC1 | 1.2 | 8 | 
CCCC1(CCC)CCC2(CCN(CCCO)C2)CC1.Cl |  |  | Activity [10]: 0.31; Survival [23]: 8
CCCC1(CCC)CCC2(CCN(CCCN3CCCCC3)C2)CC1 | 1.7 | 8 | 
CN(C)CCCN1CCC2(CC3CCC2C3)C1.Cl (stereo not given) | 0 | 8 | Activity [10]: 0.1; Survival [23]: 8
[3-(8,8-Diethyl-2-aza-8-germa-spiro[4.5]dec-2-yl)-propyl]-dimethyl-amine |  |  | Activity [24]: Active; Activity [25]: inactive; Survival [26]: 0; Survival [9]: 0; Survival [27]: 0
CCCC1(CCC)CCC2(CCN(CCCCN(C)C)C2)CC1 | 0.46 | 8 | 
CCCC1(CCC)CCC2(CCN(CCCN3CCCC3)C2)CC1 | 1.03 | 8 | 
CN(C)CCCN1CCC2(CCC(c3ccccc3)CC2)C1 (stereo not given) | 0.25 | 8 | 
CCCCN(CCCC)CCCN1CCC2(CCC(CCC)(CCC)CC2)C1 | 0.07 | 8 | 
CN(C)CCCN1CCC2(CCC(C(C)(C)C)CC2)C1 (stereo not given) | 0.31 | 8 | 
CCCCC1(CCCC)CCC2(CCN(CCCN(C)C)C2)CC1 |  |  | Activity [19]: 0.41; Survival [28]: 2; Survival [20]: 8; Survival [21]: 0
CCCC1(CCC)CCC2(CCN(CCCNC(C)=O)C2)CC1 | 0.24 |  | Survival [13]: 6
CN(C)CCCN1CCC2(CCC(C(C)(C)C)CC2)CC1 | 0.33 |  | Activity [15]: 0.04; Survival [16]: 7; Survival [17]: 7; Survival [18]: 0
CN(C)CCCN1CCC2(CCSCC2)C1 |  |  | Activity [29]: 0; Survival [30]: 7
